From ChEMBL document CHEMBL5252546, “Salutaxel, a Conjugate of Docetaxel and a Muramyl Dipeptide (MDP) Analogue, Acts as Multifunctional Prodrug That Inhibits Tumor Growth and Metastasis” (J Med Chem, 2018)
Calls of active or inactive are those of the source. The calls are words filed in the database; no cut-off is given here.

Legend:
[1] = Cmax in mouse tumor implanted with mouse 4T1 cells at 5.7 mg/kg,iv measured upto 72 hrs; format: ADME, organism-based, Neoplasm; parameters: time < 72 hrs, dose 5.7 mg/kg, route iv
4T1 [2] = assay: Antitumor activity against mouse 4T1 cells implanted in BALB/c mouse assessed as decrease in spleen MMP2 expression level at 5.7 mg/kg,iv administrated once per week for 4 weeks by western blot assay; format: functional, organism-based
In short: (§1)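 4T1 cells injected into mammary fat pads of BALB/c mice. Saline vehicle or test article given iv once weekly for 4 weeks. Spleen, lung and tumor lysates immunoblotted for MMP2/MMP9 with β-actin as loading control. Bands averaged over five mice per group, representative of two independent experiments.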

4T1 [3] = assay: Antitumor activity against mouse 4T1 cells implanted in BALB/c mouse assessed as decrease in lung MMP2 expression level at 5.7 mg/kg,iv administrated once per week for 4 weeks in presence of compound 5b by western blot assay; format: functional, organism-based; in short: as §1
4T1 [4] = assay: Antitumor activity against mouse 4T1 cells implanted in BALB/c mouse assessed as decrease in tumor MMP2 expression level at 5.7 mg/kg,iv administrated once per week for 4 weeks in presence of compound 5b by western blot assay; format: functional, organism-based; in short: as §1
in vivo = details: mouse, tumor, iv, 5.7 mg/kg
[5] = Drug concentration in rat brain at 4 mg/kg,iv measured after 24 hrs; format: ADME, organism-based; details: in vivo
In short: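 Rats received 4 mg/kg iv. Parent drug and released docetaxel were assayed in tissues and plasma from the first sampling at 0.25 h to 24 h. The lower limit of quantitation was 200 ng/g.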

[6] = Chronic toxicity in male Beagle dog at 3 to 18 mg/kg,iv administered once per week for 30 days; format: organism-based, Canis lupus familiaris; details: in vivo, 720 h, dose 3-18 mg/kg, time 30 day
In short: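 Long-term toxicity: rats given iv 2, 4 or 8 mg/kg and dogs 3, 6 or 18 mg/kg once weekly over 30 days; toxicokinetics recorded; highest non-severely toxic dose determined by sex.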

[7] = Drug excretion in rat bile at 4 mg/kg,iv measured upto 48 hrs; format: ADME, organism-based; details: read-out: Drug excretion
In short: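 Rats were dosed iv. Bile was collected from 0 to 48 h, and cumulative excretion of the unchanged prototype was expressed as a percentage of the dose.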

[8] = Drug metabolism in rat feces assessed as metabolite MDA-205 formation at 4 mg/kg,iv measured after 24 hrs; format: ADME, organism-based; details: in vivo
[9] = Volume of distribution at steady state in Beagle dog at 4 mg/kg,iv measured upto 24 hrs; format: ADME, organism-based, Canis lupus familiaris; details: in vivo, read-out: Vdss
[10] = Volume of distribution at steady state in male Beagle dog at 1 mg/kg,iv measured upto 24 hrs; format: ADME, organism-based, Canis lupus familiaris; details: in vivo, read-out: Vdss
[11] = Volume of distribution at steady state in rat at 2 mg/kg,iv measured upto 24 hrs; format: ADME, organism-based; details: in vivo, read-out: Vdss
[12] = Volume of distribution at steady state in male rat at 2 mg/kg,iv measured upto 24 hrs; format: ADME, organism-based; details: in vivo, read-out: Vdss
[13] = Half life in male Beagle dog at 1 mg/kg,iv measured upto 24 hrs; format: ADME, organism-based, Canis lupus familiaris; details: in vivo
[14] = Half life in female rat at 8 mg/kg,iv measured upto 24 hrs; format: ADME, organism-based; details: in vivo
[15] = MRT (0 to infinity) in male rat at 8 mg/kg,iv measured upto 24 hrs; format: ADME, organism-based; details: in vivo
[16] = MRT (0 to infinity) in rat at 4 mg/kg,iv measured upto 24 hrs; format: ADME, organism-based; details: in vivo
[17] = MRT (0 to infinity) in male rat at 4 mg/kg,iv measured upto 24 hrs; format: ADME, organism-based; details: in vivo
[18] = AUC (0-t) in Beagle dog at 2 mg/kg,iv measured upto 24 hrs; format: ADME, organism-based, Canis lupus familiaris; parameters: time < 24 hrs, dose 2 mg/kg, route iv; details: in vivo
In short: (§2)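 Single iv dose: rats 2, 4 or 8 mg/kg by intravenous injection; Beagle dogs 1, 2 or 4 mg/kg by intravenous infusion. Plasma concentration–time data were analysed by sex and pooled. Reported parameters: Cmax, Tmax, AUC0−t, AUC0−∞, MRT0−∞, t1/2, CL, Vss, given as mean ± SD.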

[19] = AUC (0-t) in male rat at 4 mg/kg,iv measured upto 24 hrs; format: ADME, organism-based; parameters: time < 24 hrs, dose 4 mg/kg, route iv; details: in vivo; in short: as §2
[20] = AUC (0-t) in female rat at 2 mg/kg,iv measured upto 24 hrs; format: ADME, organism-based; parameters: time < 24 hrs, dose 2 mg/kg, route iv; details: in vivo; in short: as §2
[21] = Tmax in Beagle dog at 2 mg/kg,iv measured upto 24 hrs; format: ADME, organism-based, Canis lupus familiaris; details: in vivo
[22] = Tmax in female Beagle dog at 4 mg/kg,iv measured upto 24 hrs; format: ADME, organism-based, Canis lupus familiaris; details: in vivo
4T1 [23] = assay: Synergistic antitumor activity against mouse 4T1 cells xenografted with BALB/c mouse assessed as decrease in lung metastasis at 10 mg/kg,iv administrated in combination with doxorubicin once per week for 4 weeks; format: functional, organism-based
[24] = Toxicity in Beagle dog assessed as effect on respiratory intensity at 1 to 4 mg/kg,iv; format: organism-based, Canis lupus familiaris; details: in vivo, dose 1-4 mg/kg
Cytochrome P450 2B6 = Cytochrome P450 2B6 (Homo sapiens, UniProt P20813); assay: Inhibition of CYP2B6 in human liver microsomes using probe substrate at 0.1 to 100 uM in presence of NADPH; format: ADME, Microsome; details: dose 0.1-100 µM
Cytochrome P450 2C9 = Cytochrome P450 2C9 (Homo sapiens, UniProt P11712); assay: Inhibition of CYP2C9 in human liver microsomes using probe substrate at 0.1 to 100 uM in presence of NADPH; format: ADME, Microsome; details: dose 0.1-100 µM
Cytochrome P450 2C8 = Cytochrome P450 2C8 (Homo sapiens, UniProt P10632); assay: Inhibition of CYP2C8 in human liver microsomes using probe substrate in presence of NADPH; format: ADME, Microsome
[25] = Drug metabolism in dog hepatocytes assessed as MDA-205 metabolite formation at 20 uM incubated for 180 mins; format: ADME, cell-based, Canis lupus familiaris, Hepatocyte; details: 3 h
[26] = Drug metabolism in rat hepatocytes assessed as docetaxel metabolite formation at 20 uM incubated for 180 mins; format: ADME, cell-based, Hepatocyte; details: 3 h
[27] = Stability in dog hepatocyte assessed as compound remaining at 3 uM incubated upto 120 mins; format: ADME, cell-based, Canis lupus familiaris; details: hepatocytes, 2 h
[28] = Stability in human hepatocyte assessed as compound remaining at 3 uM incubated upto 120 mins; format: ADME, cell-based; details: hepatocytes, 2 h
[29] = Stability in dog plasma assessed as compound remaining at 40 uM incubated for 6 hrs; format: ADME, cell-free, Canis lupus familiaris
A549 = assay: Antiproliferative activity against human A549 cells assessed inhibition of cell growth incubated for 72 hrs by SRB assay; format: functional, cell-based; details: A549, 72 h
[30] = Toxicity in Beagle dog assessed as effect on gastrointestinal tract at 3 to 18 mg/kg,iv measured upto 24 hrs; format: organism-based, Canis lupus familiaris; details: in vivo, dose 3-18 mg/kg
4T1 [31] = assay: Antitumor activity against mouse 4T1 cells implanted in BALB/c mouse assessed as decrease in serum IL-6 level at 20 mg/kg,iv administrated once per week for 4 weeks by ELISA; format: functional, organism-based
In short: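 4T1 fat-pad model in BALB/c mice, iv 5–20 mg/kg once weekly for 4 weeks, with vehicle and naive groups; serum MMP9, TIMP-1, IL-6 and S100A9 measured by mouse ELISA kits.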

4T1 [32] = assay: Antitumor activity against mouse 4T1 cells implanted in BALB/c mouse assessed as decrease in lung MMP2 expression level at 5 to 20 mg/kg,iv administrated once per week for 4 weeks by western blot assay; format: functional, organism-based; details: dose 5-20 mg/kg
In short: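 4T1 fat-pad model in BALB/c mice, iv once weekly for 4 weeks; MMP9, MMP2 and NOD1 in spleen, lung and tumour by western blot, β-actin loading control; bands averaged over five mice per group, representative of two independent experiments.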

Chain of Cytochrome P450 2C9 (P11712 whole entry): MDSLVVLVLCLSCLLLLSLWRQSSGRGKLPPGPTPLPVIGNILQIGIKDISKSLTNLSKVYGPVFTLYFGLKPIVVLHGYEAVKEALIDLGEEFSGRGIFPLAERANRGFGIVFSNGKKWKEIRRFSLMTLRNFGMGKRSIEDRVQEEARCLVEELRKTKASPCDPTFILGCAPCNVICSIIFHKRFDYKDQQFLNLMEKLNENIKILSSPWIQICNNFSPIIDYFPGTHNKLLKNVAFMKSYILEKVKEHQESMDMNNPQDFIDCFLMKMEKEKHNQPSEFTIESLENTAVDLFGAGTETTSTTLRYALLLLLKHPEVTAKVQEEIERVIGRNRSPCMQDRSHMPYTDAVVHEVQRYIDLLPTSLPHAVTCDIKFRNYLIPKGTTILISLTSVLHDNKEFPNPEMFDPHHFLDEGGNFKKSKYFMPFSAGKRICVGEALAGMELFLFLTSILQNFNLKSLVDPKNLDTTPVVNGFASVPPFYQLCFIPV
Chain of Cytochrome P450 2C8 (P10632 whole entry): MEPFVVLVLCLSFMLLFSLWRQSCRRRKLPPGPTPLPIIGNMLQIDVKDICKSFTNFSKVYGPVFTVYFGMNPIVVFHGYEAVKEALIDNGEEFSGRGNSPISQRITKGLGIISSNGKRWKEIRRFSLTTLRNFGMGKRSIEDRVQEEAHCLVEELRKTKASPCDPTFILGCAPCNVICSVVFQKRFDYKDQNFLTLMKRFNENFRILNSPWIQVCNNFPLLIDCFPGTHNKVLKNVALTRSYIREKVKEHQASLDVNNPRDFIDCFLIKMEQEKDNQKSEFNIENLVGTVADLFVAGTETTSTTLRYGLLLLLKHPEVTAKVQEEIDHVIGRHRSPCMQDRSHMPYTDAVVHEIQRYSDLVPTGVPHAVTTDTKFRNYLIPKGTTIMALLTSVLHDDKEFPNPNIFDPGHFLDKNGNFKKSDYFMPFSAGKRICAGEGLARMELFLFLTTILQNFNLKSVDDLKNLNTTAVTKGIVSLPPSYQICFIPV
Chain of Cytochrome P450 2B6 (P20813 whole entry): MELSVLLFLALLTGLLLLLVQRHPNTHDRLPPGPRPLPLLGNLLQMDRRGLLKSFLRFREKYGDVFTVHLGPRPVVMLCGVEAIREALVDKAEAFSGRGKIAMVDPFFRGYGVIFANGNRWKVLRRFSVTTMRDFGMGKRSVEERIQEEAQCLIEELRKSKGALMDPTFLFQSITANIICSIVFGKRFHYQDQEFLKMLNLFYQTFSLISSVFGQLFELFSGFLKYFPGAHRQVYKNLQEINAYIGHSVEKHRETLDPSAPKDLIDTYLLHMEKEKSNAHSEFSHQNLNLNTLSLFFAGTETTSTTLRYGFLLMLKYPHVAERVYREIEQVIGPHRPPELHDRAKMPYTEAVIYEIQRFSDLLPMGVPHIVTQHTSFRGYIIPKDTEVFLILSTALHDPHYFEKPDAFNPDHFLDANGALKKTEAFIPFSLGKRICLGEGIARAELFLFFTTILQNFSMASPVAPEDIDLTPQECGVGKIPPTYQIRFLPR

CC(=O)O[C@@]12CO[C@@H]1C[C@H](O)[C@@]1(C)C(=O)[C@H](O)C3=C(C)[C@@H](OC(=O)[C@H](O)[C@@H](NC(=O)OC(C)(C)C)c4ccccc4)C[C@@](O)([C@@H](OC(=O)c4ccccc4)[C@H]21)C3(C)C [DOCETAXEL ANHYDROUS]
Cmax [1]: 950 nM | Activity (4T1 [2]): inactive | Activity (4T1 [3]): inactive | Activity (4T1 [4]): inactive | AUC(0-t) at 72 h (in vivo): 27 µM·h

CC(=O)O[C@@]12CO[C@@H]1C[C@H](O)[C@@]1(C)C(=O)[C@H](O)C3=C(C)[C@@H](OC(=O)[C@H](OC(=O)CCC(=O)NCCCC[C@H](NC(=O)CC[C@@H](NC(=O)[C@H](C)NC(=O)/C=C/c4ccc(F)cc4Cl)C(N)=O)C(=O)O)[C@@H](NC(=O)OC(C)(C)C)c4ccccc4)C[C@@](O)([C@@H](OC(=O)c4ccccc4)[C@H]21)C3(C)C
Drug uptake [5]: Active | Activity [6]: Non-Toxic | dose excreted at 48 h [7]: 82.9% | Drug metabolism [8]: Metabolite_Detected | Vd [9]: 0.08 L/kg | Vd [10]: 0.134 L/kg | Vd [11]: 0.071 L/kg | Vd [12]: 0.076 L/kg | half-life [13]: 13.6 min | half-life [14]: 15.2 min | MRT inf [15]: 37.9 min | MRT inf [16]: 19.1 min | MRT inf [17]: 22.5 min | AUC(0-t) at 24 h [18]: 5900 ng·h/mL | AUC(0-t) at 24 h [19]: 20700 ng·h/mL | AUC(0-t) at 24 h [20]: 4320 ng·h/mL | Tmax [21]: 30 min | Tmax [22]: 30 min | Activity (4T1 [23]): Active | Activity [24]: Non-Toxic | inhibition (INH) (Cytochrome P450 2B6): Not Active | inhibition (INH) (Cytochrome P450 2C9): Not Active | IC50 (Cytochrome P450 2C8): 9.97 µM | Drug metabolism [25]: Metabolite_Detected | Drug metabolism [26]: Metabolite_Detected | Stability [27]: Stable | Stability [28]: Stable | Stability [29]: Stable | IC50 (A549): 0.0163 µM | Activity [30]: Toxic | Activity (4T1 [31]): Active | Activity (4T1 [32]): inactive
